Results on 8 compounds are retold here after ChEMBL document CHEMBL3813617, “An alternative route to the arylvinyltriazole nucleosides” (Bioorg Med Chem Lett, 2016).

Each structure is given as a SMILES string. Active and inactive are the calls of the source. No cut-off for these calls is given here.

As a reminder, the IC50 is the point on the concentration scale where inhibition reaches its midpoint. One may read the CC50 as the concentration that lowers cell viability or growth by half.

For one data set, the system named is Human alphaherpesvirus 1. Description: Antiviral activity against Herpes simplex virus type 1 L2 infected in African green monkey Vero E6 cells assessed as reduction of virus-induced cytopathic effect. Particulars: Human alphaherpesvirus 1, L2, Vero. It is filed as functional, organism-based. A general note: Cytopathic effects are the visible damage that an infection or toxin causes in cultured cells.

The nature of data set [1]: Cytotoxicity against African green monkey Vero E6 cells up to 2 mM. It is filed as cell-based. The settings on record: chlorocebus sabaeus.
The next data set relates to Vero. Description: Antiviral activity against Influenza A H5N1 virus (A/duck/Novosibirsk/56/05) infected in African green monkey Vero cells assessed as reduction of virus-induced cytopathic effect. It is filed as functional, cell-based. The settings on record: Influenza A virus (A/duck/Novosibirsk/56/2005(H5N1)).
The nature of data set [2]: Cytotoxicity against African green monkey Vero E6 cells. It is filed as cell-based. Particulars: chlorocebus sabaeus. The method in brief: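 Cytotoxicity measured in Vero cells, […]; CC50 derived.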
The test system of another data set is Hepatitis C virus. Description: Antiviral activity against Hepatitis C virus infected in African green monkey Vero cells assessed as reduction of virus-induced cytopathic effect. The format is functional, organism-based, Hepacivirus hominis.

`NC(=O)c1nc(/C=C/c2cccc(F)c2)n([C@@H]2O[C@H](CO)[C@@H](O)[C@H]2O)n1`: in the data set on Human alphaherpesvirus 1, the IC50 was 6.9 µM. In addition, the Activity result in data set [1] is “Non-toxic”. Besides, the outcome in the data set on Vero was inactive.
In data set [2], `NC(=O)c1nc(/C=C/c2ccc(F)cc2)n([C@@H]2O[C@H](CO)[C@@H](O)[C@H]2O)n1` showed a CC50 of 3.4 µM. Moreover, the result with Vero was inactive.
As for `NC(=O)c1nc(/C=C\c2cccc(F)c2)n([C@@H]2O[C@H](CO)[C@@H](O)[C@H]2O)n1`, the Activity result in data set [1] was “Non-toxic”. The outcome in the data set on Vero was inactive.
For `NC(=O)c1nc(/C=C/c2ccccc2F)n([C@@H]2O[C@H](CO)[C@@H](O)[C@H]2O)n1` (mixture of isomers), in that order: “Non-toxic” and “inactive”.
For `NC(=O)c1nc(/C=C\c2ccc(F)cc2)n([C@@H]2O[C@H](CO)[C@@H](O)[C@H]2O)n1`, in that order: “Non-toxic” and “inactive”.
On to `NC(=O)c1ncn([C@@H]2O[C@H](CO)[C@@H](O)[C@H]2O)n1` [RIBAVIRIN], for which the IC50 in the data set on Human alphaherpesvirus 1 was 10 µM. This compound showed a CC50 in data set [2] of 0.3 µM.
With `NC(=O)c1nc(/C=C/c2ccc(C(F)(F)F)cc2)n([C@@H]2O[C@H](CO)[C@@H](O)[C@H]2O)n1`, in the data set on Hepatitis C virus, the IC50 came out at 0.09 µM.
Take `NC(=O)c1nc(/C=C\c2ccc(C(F)(F)F)cc2)n([C@@H]2O[C@H](CO)[C@@H](O)[C@H]2O)n1`: the Activity result in data set [1] is on record as “Non-toxic”. Besides, in the data set with Vero, the result was inactive.
